Converted amounts (≈) assume the structure as drawn. The source made the active and inactive calls.

Experiment [1] concerns MDA-MB-231. As to the kind of experiment: Antiproliferative activity against human MDA-MB-231 cells at 10 uM after 72 hrs by MTT assay. It is filed as functional. The following applies: MDA-MB-231, 72 h. Summed up:
(§1)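 5000 cells per well added to pre-equilibrated medium at 37 °C; compounds from 10^-3 M DMSO stocks, final 10^-5 M. After 72 h, MTT (5 g/L) for 4 h, formazan dissolved in DMSO, OD 550 nm. % growth inhibition vs 1% DMSO medium (0%) and 10% SDS lysis (100%); mean ± SEM, 24 measures, three independent experiments.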
For orientation: Formazan colour is commonly taken as a measure of viable cells.

Experiment [2] has as its system MCF7. As to the kind of experiment: Antiproliferative activity against human MCF7 cells after 72 hrs by MTT assay. The experiment is classed as functional. The conditions noted are these: MCF7, 72 h. In outline: as §1
Experiment [3] concerns Candida tropicalis. As to the kind of experiment: Antifungal activity against Candida tropicalis DSM 1346 at 50 ug after 24 hrs by agar diffusion method. The experiment is classed as functional. In outline:
(§2)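 Yeasts grown on yeast extract peptone dextrose medium at 30 °C for 24 h, then agar well diffusion with 50 µg compound in 80% DMSO; 80% DMSO alone as control. Averaged inhibition zone diameter from triplicate, scored 6-9, 9-12 or >12 mm.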
In general terms: A growth-free zone around the sample is the usual read-out of agar diffusion tests.

Experiment [4] relates to Listeria innocua. The experiment is described as follows: Antibacterial activity against Listeria innocua at 50 ug after 24 hrs by agar diffusion method. The experiment is classed as functional. In outline:
(§3)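 Bacteria pre-grown 24 h on nutritive agar (tryptone soy agar for E. faecalis, L. inocua) at 37 °C (30 °C for E. faecalis, L. inocua, B. cereus). Agar well diffusion with 50 µg compound in 80% DMSO; 80% DMSO alone as control. Inhibition zone diameter averaged from triplicate, scored 6-9, 9-12, >12 mm.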

Experiment [5] relates to Bacillus cereus. As to the kind of experiment: Antibacterial activity against Bacillus cereus at 50 ug after 24 hrs by agar diffusion method. The experiment is classed as functional. In outline: as §3
Experiment [6] has as its system Klebsiella pneumoniae. As to the kind of experiment: Antibacterial activity against Klebsiella pneumoniae CIP 53153 at 50 ug after 24 hrs by agar diffusion method. The experiment is classed as functional, organism-based. In outline:
as §3

Experiment [7] relates to Pichia kudriavzevii. The experiment is described as follows: Antifungal activity against Issatchenkia orientalis DSM6128 at 50 ug after 24 hrs by agar diffusion method. The experiment is classed as functional, organism-based. In outline:
as §2

The subject of experiment [8] is Staphylococcus aureus. As to the kind of experiment: Antibacterial activity against Staphylococcus aureus ATCC 25923 at 50 ug after 24 hrs by agar diffusion method. The experiment is classed as functional. The conditions noted are these: for zone of inhibition at 50 µg/disc: Staphylococcus aureus, ATCC 25923, 24 h, read-out: IZ. Summed up: as §3
Experiment [9] has as its system MDA-MB-231. The experiment is described as follows: Antiproliferative activity against human MDA-MB-231 cells after 72 hrs by MTT assay. The experiment is classed as functional. The following applies: MDA-MB-231, 72 h. Summed up: as §1
Experiment [10] relates to Escherichia coli. As to the kind of experiment: Antibacterial activity against Escherichia coli ATCC 25922 at 50 ug after 24 hrs by agar diffusion method. It is filed as functional. Summed up:
as §3

Experiment [11] deals with Candida albicans. The experiment is described as follows: Antifungal activity against Candida albicans ATCC 10231 at 50 ug after 24 hrs by agar diffusion method. The experiment is classed as functional. Summed up:
as §2

For experiment [12], the system named is Enterococcus faecalis. As to the kind of experiment: Antibacterial activity against Enterococcus faecalis CIP 103214 at 50 ug after 24 hrs by agar diffusion method. It is filed as functional. Summed up:
as §3

In experiment [13] the test system is Pseudomonas aeruginosa. As to the kind of experiment: Antibacterial activity against Pseudomonas aeruginosa ATCC 27853 at 50 ug after 24 hrs by agar diffusion method. The experiment is classed as functional, organism-based. In outline:
as §3

Experiment [14] has as its system Nakaseomyces glabratus. As to the kind of experiment: Antifungal activity against Candida glabrata DSM6425 at 50 ug after 24 hrs by agar diffusion method. It is filed as functional. Summed up: as §2
The subject of experiment [15] is Staphylococcus aureus. The experiment is described as follows: Antibacterial activity against Staphylococcus aureus ATCC 25923 after 24 hrs by broth macrodilution method. It is filed as functional. The conditions noted are these: ATCC 25923, 24 h. In outline: (§4)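 Bacteria pre-grown 24 h on nutritive agar (tryptone soy agar for E. faecalis, L. inocua) at 37 °C (30 °C for E. faecalis, L. inocua, B. cereus). MIC and MBC determined by macro-dilution broth method; MBC = lowest concentration killing 99.99% of inoculum. Compounds in DMSO, max 2.13% solvent in cultures. Triplicate.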

Experiment [16] has as its system Bacillus cereus. The experiment is described as follows: Antibacterial activity against Bacillus cereus after 24 hrs by broth macrodilution method. The experiment is classed as functional. Summed up:
as §4

In the case of `c1ccc(/N=c2\ssnc2-c2cc3ccccc3o2)cc1`, the inhibition at 10 µM in experiment [1] came out at 0%. Besides, the GI50 is 10 µM in experiment [2] and > 10 µM in experiment [9]. For the same compound, the outcome in experiment [3], in experiment [4], in [5], in experiment [6], in experiment [7] and in experiment [8] was inactive. Besides, the result in experiment [10], in [11], in [12], in experiment [13] and in [14] was inactive.

Regarding `S=c1ssnc1-c1cc2ccccc2o1`, in experiment [1], 10 µM produced 0% inhibition. Further, the concentration for 50% growth inhibition (GI50) in [2] and in [9] was > 10 µM throughout. Moreover, the result in experiment [3], in experiment [4], in experiment [5], in experiment [6], in experiment [7] and in [8] was inactive. Also, the result in experiment [10], in [11], in experiment [12], in experiment [13] and in [14] was inactive.

For the compound `c1ccc(/N=c2\ssnc2-c2ccccc2)cc1`, the inhibition at 10 µM in experiment [1] was determined as 0%. Also, the 50% growth inhibitory concentration (GI50) is 10 µM in experiment [2] and > 10 µM in experiment [9]. Also, the result in [3], in [4], in [5], in [6], in [7] and in experiment [10] was inactive. Further, the outcome in experiment [11], in experiment [12], in [13] and in experiment [14] was inactive. In addition, the zone of inhibition at 50 µg/disc in experiment [8] is 6 mm.

In the case of `c1ccc(/N=c2\ssnc2-c2cccs2)cc1`, the inhibition at 10 µM in experiment [1] was 0%. For the same compound, the concentration for 50% growth inhibition (GI50) in experiment [2] and in [9] was > 10 µM throughout. Also, the result in experiment [3], in experiment [4], in experiment [5], in experiment [6], in experiment [7] and in [8] was inactive. The outcome in experiment [10], in experiment [11], in experiment [12], in experiment [13] and in experiment [14] was inactive.

In [1], `Cc1nssc1=S` came in with an inhibition at 10 µM of 0%. Further, the GI50 in experiment [2] and in experiment [9] was > 10 µM in each case. Moreover, the outcome in [3], in [4], in experiment [5], in experiment [6], in [7] and in [10] was inactive. Moreover, the outcome in experiment [11], in experiment [12], in [13] and in experiment [14] was inactive. In [15], the minimal bactericidal concentration (MBC) is > 48 µg/mL. This compound showed an MIC in [15] of 48 µg/mL (≈ 322 µM). For the same compound, in experiment [8], the zone of inhibition at 50 µg/disc is 6 mm.

In turn, `O=[N+]([O-])c1ccc(-c2nssc2=S)cc1` came in with an inhibition at 10 µM in [1] of 0%. Moreover, the 50% growth inhibitory concentration (GI50) in [2] and in experiment [9] was > 10 µM throughout. Besides, the outcome in experiment [3], in [4], in experiment [5], in experiment [6], in [7] and in [10] was inactive. Besides, the result in experiment [11], in experiment [12], in experiment [13] and in experiment [14] was inactive. The zone of inhibition at 50 µg/disc in experiment [8] came to 6 mm.

Compound `O=[N+]([O-])c1ccc(-c2nss/c2=N\c2ccccc2)cc1` returned an inhibition at 10 µM in experiment [1] of 0%. In addition, the results for the GI50 in [2] and in experiment [9] were 10 µM and > 10 µM, respectively. For the same compound, the result in [3], in experiment [4], in experiment [5], in experiment [6], in experiment [7] and in experiment [8] was inactive. Also, the result in experiment [10], in experiment [11], in experiment [12], in experiment [13] and in experiment [14] was inactive.

With `S=c1ssnc1-c1cccs1`, the inhibition at 10 µM in [1] was 0%. Further, the concentration for 50% growth inhibition (GI50) in experiment [2] and in experiment [9] was > 10 µM each time. The result in [3], in experiment [4], in experiment [5], in [6], in experiment [7] and in [8] was inactive. Moreover, the result in experiment [10], in experiment [11], in experiment [12], in experiment [13] and in experiment [14] was inactive.

Compound `Fc1ccc(-c2nss/c2=N\c2ccccc2)cc1` showed an inhibition at 10 µM in experiment [1] of 0%. Also, the GI50 in experiment [2] was 10 µM; in experiment [9], > 10 µM. The outcome in experiment [3], in experiment [4], in [5], in experiment [6], in experiment [7] and in experiment [8] was inactive. Further, the result in experiment [10], in [11], in experiment [12], in [13] and in [14] was inactive.

In turn, `S=c1ssnc1-c1ccccc1` came in with an inhibition at 10 µM in experiment [1] of 0%. Moreover, the MBC in experiment [16] and in [15] was > 48 µg/mL throughout. The MIC in experiment [16] was > 48 µg/mL; in [15], 32 µg/mL (≈ 151 µM). The GI50 in experiment [2] and in experiment [9] was > 10 µM throughout. Further, the result in experiment [3], in experiment [4], in experiment [6], in [7], in [10] and in experiment [11] was inactive. Moreover, the outcome in experiment [12], in [13] and in experiment [14] was inactive. In addition, the zone of inhibition at 50 µg/disc is 9 mm in [5] (read-out: IZ) and 12 mm in experiment [8].

The compound `Cc1nss/c1=N\c1ccccc1` showed an inhibition at 10 µM in experiment [1] of 0%. Besides, the GI50 in experiment [2] and in experiment [9] was > 10 µM in each case. For the same compound, the result in [3], in experiment [4], in experiment [5], in experiment [6], in experiment [7] and in experiment [8] was inactive. Besides, the outcome in [10], in experiment [11], in experiment [12], in experiment [13] and in [14] was inactive.

`Fc1ccc(-c2nssc2=S)cc1`: the inhibition at 10 µM in [1] was determined as 0%. Also, the 50% growth inhibitory concentration (GI50) in experiment [2] and in [9] was > 10 µM throughout. Besides, the outcome in [3], in experiment [4], in experiment [5], in experiment [6], in experiment [7] and in [8] was inactive. The result in experiment [10], in experiment [11], in experiment [12], in [13] and in experiment [14] was inactive.

In general, inhibition refers to the drop in the measured response relative to a control, in per cent. What is called GI50 is the concentration at which growth is held to half of that of the control. Read a low GI50 as more potent growth inhibition. Usually MBC stands for the smallest concentration meeting the test's criterion for killing. What is called MIC is the least concentration at which growth counts as inhibited. Lower therefore signals a more susceptible organism.

The record behind these values is ChEMBL document CHEMBL1139303, “One-pot synthesis of 5-phenylimino, 5-thieno or 5-oxo-1,2,3-dithiazoles and evaluation of their antimicrobial and antitumor activity” (2009).
